Assay results: ChEMBL document CHEMBL4680134, “Structural optimization of natural product nordihydroguaretic acid to discover novel analogues as AcrB inhibitors” (Eur J Med Chem, 2020)

Columns and labels:
[1] = Growth inhibition of Escherichia coli BW25113 expressing AcrB at 512 ug/ml after 18 hrs by broth microdilution assay; settings: dose 512 µg/ml
Summary of the method: (§1)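 MIC determined by 96-well broth microdilution in E. coli BW25113 expressing AcrB ((+)AcrB) and an isogenic acrB-deleted strain ((-)AcrB). Used to set the compound concentrations for synergy testing that produce no direct antibacterial effect.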

[2] = Growth inhibition of Escherichia coli harboring AcrB deletion mutant at 64 ug/ml after 18 hrs by broth microdilution assay; settings: dose 64 µg/ml; summary of the method: as §1

| Structure (SMILES) | growth inhibition (GI) [1] | growth inhibition (GI) [2] |
| --- | --- | --- |
| Oc1ccc(CCCCc2ccccc2)cc1O | Non-Toxic | Non-Toxic |
| Cc1ccc(CCCCc2ccc(O)c(O)c2)cc1 | Non-Toxic | Non-Toxic |
| Oc1ccc(CCCC(c2ccccc2)c2ccccc2)cc1O | Non-Toxic | Non-Toxic |
| Cn1cc(CCCCc2ccc(O)c(O)c2)c2ccccc21 | Non-Toxic | Non-Toxic |
| Oc1ccc(CCCCc2ccc(-c3ccccc3)cc2)cc1O | Non-Toxic | Non-Toxic |
| CC(C)(C)c1ccc(C(=O)NCCc2ccc(O)c(O)c2)cc1 | Non-Toxic | Non-Toxic |
| Nc1ccc(CCCCc2ccc(O)c(O)c2)cc1 | Non-Toxic | Non-Toxic |
| Oc1ccc(CCCCc2c3ccccc3cc3ccccc23)cc1O | Non-Toxic | Non-Toxic |
| Oc1ccc(CCCCc2ccncc2)cc1O | Non-Toxic | Non-Toxic |
| Oc1ccc(CCCCc2ccc(O)c(O)c2)cc1 | Non-Toxic | Non-Toxic |
| Oc1ccc(CCCCc2ccco2)cc1O | Non-Toxic | Non-Toxic |
| Oc1ccc(CCCCc2ccc(F)cc2)cc1O | Non-Toxic | Non-Toxic |
| CC(C)(C)c1ccc(CCCCc2ccc(O)c(O)c2)cc1 | Non-Toxic | Non-Toxic |
| CC(C)CCn1cc(CCCCc2ccc(O)c(O)c2)c2ccccc21 | Non-Toxic | Non-Toxic |
| Oc1ccc(CCCCc2ccccn2)cc1O | Non-Toxic | Non-Toxic |
| Oc1ccc(CCCCc2cccc3ccccc23)cc1O | Non-Toxic | Non-Toxic |
| Oc1ccc2cc(CCCCc3ccc(O)c(O)c3)ccc2c1 | Non-Toxic | Non-Toxic |
| CC(C)c1ccc(CCCCc2ccc(O)c(O)c2)cc1 | Non-Toxic | Non-Toxic |
